In ChEMBL document CHEMBL3739290, “Thioxo-dihydroquinazolin-one Compounds as Novel Inhibitors of Myeloperoxidase” (ACS Med Chem Lett, 2015):
pIC50: −log10 of the molar value. The source made the active and inactive calls. The rule behind the calls is not given here.

What was measured:
Myeloperoxidase = target: T1, Myeloperoxidase (Homo sapiens, UniProt P05164); assay: Inhibition of human recombinant myeloperoxidase by amplex red assay; settings: for pIC50: read-out: IC50
T1 sequence (P05164 whole entry): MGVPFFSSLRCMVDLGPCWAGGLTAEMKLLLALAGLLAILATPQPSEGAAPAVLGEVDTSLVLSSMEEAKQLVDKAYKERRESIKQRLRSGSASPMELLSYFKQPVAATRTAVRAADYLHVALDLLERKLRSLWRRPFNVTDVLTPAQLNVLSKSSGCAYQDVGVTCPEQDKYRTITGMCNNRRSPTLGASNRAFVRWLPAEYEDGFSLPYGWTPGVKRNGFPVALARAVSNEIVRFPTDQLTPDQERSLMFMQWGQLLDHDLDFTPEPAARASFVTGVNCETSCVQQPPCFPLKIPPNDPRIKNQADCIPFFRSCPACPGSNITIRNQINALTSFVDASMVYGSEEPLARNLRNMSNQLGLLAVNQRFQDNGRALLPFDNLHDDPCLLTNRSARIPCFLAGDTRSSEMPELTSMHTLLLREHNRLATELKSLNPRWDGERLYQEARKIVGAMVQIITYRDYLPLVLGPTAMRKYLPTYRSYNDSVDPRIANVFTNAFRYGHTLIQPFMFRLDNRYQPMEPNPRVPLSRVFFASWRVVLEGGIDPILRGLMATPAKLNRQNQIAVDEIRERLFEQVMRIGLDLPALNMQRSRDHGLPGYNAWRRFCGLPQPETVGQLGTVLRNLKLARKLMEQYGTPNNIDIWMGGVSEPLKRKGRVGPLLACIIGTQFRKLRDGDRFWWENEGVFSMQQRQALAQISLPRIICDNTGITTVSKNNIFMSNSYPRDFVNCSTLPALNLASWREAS

[1] = target: T2, Xanthine dehydrogenase/oxidase (Homo sapiens, UniProt P47989); assay: Inhibition of xanthine oxidase (unknown origin) assessed as superoxide generation measured for 20 mins by luminescence analysis using 50 uM xanthine as a substrate; settings: for pIC50: read-out: IC50
T2 sequence (P47989 whole entry): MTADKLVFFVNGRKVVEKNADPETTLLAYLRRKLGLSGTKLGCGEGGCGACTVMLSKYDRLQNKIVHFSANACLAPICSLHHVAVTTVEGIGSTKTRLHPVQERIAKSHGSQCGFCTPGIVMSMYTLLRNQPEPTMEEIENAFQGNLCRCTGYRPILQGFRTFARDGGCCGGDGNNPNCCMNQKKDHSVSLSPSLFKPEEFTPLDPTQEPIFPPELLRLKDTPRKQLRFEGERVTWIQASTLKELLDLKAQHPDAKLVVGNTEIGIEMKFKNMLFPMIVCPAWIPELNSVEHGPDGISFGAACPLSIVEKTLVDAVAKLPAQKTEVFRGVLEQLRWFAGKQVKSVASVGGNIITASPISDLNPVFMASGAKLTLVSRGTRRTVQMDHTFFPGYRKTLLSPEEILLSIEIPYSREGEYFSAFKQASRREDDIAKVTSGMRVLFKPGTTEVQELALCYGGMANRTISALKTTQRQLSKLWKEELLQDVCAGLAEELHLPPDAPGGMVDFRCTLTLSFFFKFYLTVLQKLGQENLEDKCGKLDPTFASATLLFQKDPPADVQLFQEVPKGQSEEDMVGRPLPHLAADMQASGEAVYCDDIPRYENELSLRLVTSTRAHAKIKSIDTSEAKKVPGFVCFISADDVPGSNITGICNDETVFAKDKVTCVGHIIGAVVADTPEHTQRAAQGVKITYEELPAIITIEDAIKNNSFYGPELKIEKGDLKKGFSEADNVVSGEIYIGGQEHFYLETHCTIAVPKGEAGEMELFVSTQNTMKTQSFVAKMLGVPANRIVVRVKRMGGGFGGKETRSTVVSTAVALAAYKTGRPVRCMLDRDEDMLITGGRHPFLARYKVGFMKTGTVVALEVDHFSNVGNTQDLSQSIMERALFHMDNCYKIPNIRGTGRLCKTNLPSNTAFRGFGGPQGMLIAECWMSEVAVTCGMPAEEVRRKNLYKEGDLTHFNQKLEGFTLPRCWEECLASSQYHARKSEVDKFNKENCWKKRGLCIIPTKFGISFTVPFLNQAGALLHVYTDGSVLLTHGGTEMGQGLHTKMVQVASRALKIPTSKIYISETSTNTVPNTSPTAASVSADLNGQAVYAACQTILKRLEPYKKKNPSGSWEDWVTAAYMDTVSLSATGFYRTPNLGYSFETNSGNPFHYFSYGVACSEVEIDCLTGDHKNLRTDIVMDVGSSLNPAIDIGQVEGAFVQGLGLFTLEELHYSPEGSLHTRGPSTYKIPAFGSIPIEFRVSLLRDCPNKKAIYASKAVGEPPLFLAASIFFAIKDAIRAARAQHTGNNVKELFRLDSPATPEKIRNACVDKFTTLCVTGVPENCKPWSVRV
How it was run: (§1)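 Xanthine/xanthine oxidase served as the oxidant source to check for assay interference. The buffer and pH matched the MPO Amplex Red assay. Inhibitors were tested over a range up to 100 μM.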

[2] = target: T2, Xanthine dehydrogenase/oxidase; assay: Inhibition of xanthine oxidase (unknown origin) assessed as superoxide generation upto 100 uM measured for 20 mins by luminescence analysis using 50 uM xanthine as a substrate; settings: read-out: Imax; how it was run: as §1
[3] = target: T3, Myeloperoxidase (Homo sapiens) (UniProt P05164); settings: 6 uM
T3 sequence (whole entry): T1 sequence (P05164 whole entry)

Armoracia rusticana = assay: Inhibition of horseradish peroxidase by amplex red assay
How it was run: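 Interference counter-screen: the Amplex Red peroxidase assay was run with HRP (20 nM) in place of human MPO, across a range of compound concentrations. Points are the mean ± SEM of three determinations.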

[4] = target: T3, Myeloperoxidase (Homo sapiens); settings: 100 uM
[5] = Solubility of compound in water by nephelometry; type: physicochemical

## CN(C)CCCn1c(=S)[nH]c2ccc(F)cc2c1=O.Cl
Myeloperoxidase
  pIC50: 6.22
[1]
  IC50: Not Active

## CN(C)CCCn1c(=S)[nH]c2cc(Cl)ccc2c1=O
Myeloperoxidase
  pIC50: 5.10
[1]
  pIC50: 5.40
[2]
  Emax: 50%

## CN(C)CCCn1c(=S)[nH]c2cc(F)c(F)cc2c1=O.Cl
Myeloperoxidase
  pIC50: 5.92
[1]
  IC50: Not Active

## CN1CCN(CCCn2c(=S)[nH]c3ccccc3c2=O)CC1
Myeloperoxidase
  pIC50: 5.85
[1]
  IC50: Not Active

## CC(C)n1c(=S)[nH]c2cc3c(cc2c1=O)OCCO3
Myeloperoxidase
  pIC50: < 4.70
[1]
  pIC50: 5.35
[2]
  Emax: 60%

## CCN(CC)CCn1c(=S)[nH]c2ccccc2c1=O
Myeloperoxidase
  pIC50: 5.80
[1]
  IC50: Not Active

## CN(C)CCn1c(=S)[nH]c2ccccc2c1=O
Myeloperoxidase
  pIC50: 5.77
[1]
  IC50: Not Active

## NNC(=O)c1ccc(N)cc1
[3]
  inhibition: Active

## O=C(Nn1c(=S)[nH]c2ccc(F)cc2c1=O)c1cccc(F)c1
Armoracia rusticana
  inhibition: inactive

## O=c1c2ccccc2[nH]c(=S)n1CCN1CCCCC1
Myeloperoxidase
  pIC50: 6.40
[1]
  IC50: Not Active

## CCn1c(=S)[nH]c2ccc(F)cc2c1=O
Myeloperoxidase
  pIC50: 4.82
[1]
  IC50: Not Active

## O=C(NO)c1ccccc1O
[4]
  inhibition: Active

## O=c1c2ccccc2[nH]c(=S)n1CCCCCO
Myeloperoxidase
  pIC50: < 4.40
[1]
  IC50: Not Active

## CN(C)CCCn1c(=S)[nH]c2c(Cl)cc(Cl)cc2c1=O
Myeloperoxidase
  pIC50: < 4.70
[1]
  IC50: Not Active

## CN(C)CCCCCn1c(=O)[nH]c2ccccc2c1=O
Myeloperoxidase
  pIC50: 5.00
[1]
  IC50: Not Active

## CN(C)CCCn1c(=S)[nH]c2ccc(Cl)cc2c1=O.Cl
Myeloperoxidase
  pIC50: 6.10
Armoracia rusticana
  inhibition: inactive
[5]
  solubility kinetic: 90 µg/mL
[1]
  pIC50: 4.82
[2]
  Emax: 71%

## CN(C)CCCn1c(=O)[nH]c2ccccc2c1=O
Myeloperoxidase
  IC50: Not Active
[1]
  IC50: Not Active

## CN(C)CCCn1c(=S)[nH]c2ccccc2c1=O
Myeloperoxidase
  pIC50: 5.89
[1]
  pIC50: 4.70
[2]
  Emax: 20%

## CN(C)CCCCCCn1c(=S)[nH]c2ccc(F)cc2c1=O
Myeloperoxidase
  pIC50: < 4.70
[1]
  pIC50: 4.74
[2]
  Emax: 35%

## O=C(Nn1c(=S)[nH]c2cc3c(cc2c1=O)OCCO3)c1ccc(C(F)(F)F)cc1
Myeloperoxidase
  pIC50: 6.52
[1]
  IC50: Not Active

## CN(C)CCCCn1c(=O)[nH]c2ccccc2c1=O
Myeloperoxidase
  pIC50: 5.00
[1]
  IC50: Not Active
